Reference: ChEMBL document CHEMBL4825700, “A comprehensive assessment of a new series of 5',6'-difluorobenzotriazole-acrylonitrile derivatives as microtubule targeting agents (MTAs)” (Eur J Med Chem, 2021)
Blank lines part the entries; values can stand above or below the compound they belong to. Activity calls are given as the source filed them.

Key:
[1] = Antiproliferative activity against human leukemia cells assessed as reduction in cell viability measured after 24 to 48 hrs by XTT assay; format: functional; conditions: Panel leukemia (Carcinoma cell lines), time 24-48 hrs; for CC50: read-out: LC50 (the source's name)
Sus scrofa [2] = organism: Sus scrofa; assay: Inhibition of pig tubulin polymerization measuring every 20 sec for 30 mins by fluorescence based analysis
HeLa [3] = assay: Induction of cell cycle arrest in human HeLa cells assessed as accumulation of cells at G2/M phase at 5 uM incubated for 48 hrs by 7-AAD staining based flow cytometry analysis (reference value: 30%); format: functional
In short: (§1)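 HeLa seeded at 50% confluence, treated after 24 h with 5 or 10 µM for 24 or 48 h. Adherent plus floating cells fixed in ice-cold 70% ethanol overnight at -20 °C, stained with 7-AAD 20 min at room temperature; 20000 events per sample by flow cytometry; phase percentages compared with control.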

A498 = assay: Antiproliferative activity against human A498 cells assessed as reduction in cell growth at 4 to 16 uM incubated for 72 hrs in presence of extrusion-pump inhibitor, SS26 by CellTox based fluorescence analysis; format: functional; conditions: dose 4-16 µM
In short: (§2)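 A498, A-704, A549 and HT1197 cells (DMEM high glucose, 10% FBS, 37 °C, 5% CO2) plated 500/well with SiR-DNA 0.5 µM and CellTox Green 0.8x, treated next day at 1, 2, 4, 8, 16 µM alone or with EPI SS26 at fixed 1 µM, 0.3% DMSO. Nuclei and dead cells imaged at 0, 24, 48, 72 h; percentage growth calculated; three technical replicates.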

Tubulin (Homo sapiens) [4] = biological target: T1, Tubulin (Homo sapiens) (UniProt P68371+Q9H4B7+P0DPH7+P68366+Q13509+Q71U36+P04350+Q3ZCM7+P07437+P68363+Q9BQE3+Q6PEY2+Q13885+Q9BVA1+Q9BUF5); assay: Disruption of microtubules in human HeLa cells assessed as beta-tubulin disassembly at 50 to 500 nM incubated for 24 hrs by high-content confocal microscopy; format: cell-based; conditions: dose 50-500 nM
In short: (§3)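 HeLa treated 24 h at 10, 25, 50, 100 and 500 nM, stained for β-tubulin and nuclei (DAPI), imaged by high-content confocal microscopy; tubulin disassembly and cell dimension compared with controls.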

[5] = Antiproliferative against human ovarian cancer cells assessed as reduction in cell growth incubated for 24 to 48 hrs by XTT assay; format: functional, Panel ovarian (Carcinoma cell lines); conditions: Ovarian carcinoma cell, time 24-48 hrs
In short: (§4)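 NCI60 panel screen by the NCI Developmental Therapeutics Program: single dose of 10 µM first; compounds meeting inhibition criteria retested at five 10-fold dilutions, 100 µM to 0.01 µM; GI50, TGI and LC50 derived.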

HeLa [6] = assay: Induction of cell cycle arrest in human HeLa cells assessed as accumulation of cells at G0/G1 phase at 5 uM incubated for 24 hrs by 7-AAD staining based flow cytometry analysis (reference value: 65%); format: functional; in short: as §1
[7] = Antiproliferative against human prostate cancer cells assessed as reduction in cell growth incubated for 24 to 48 hrs by XTT assay; format: functional; conditions: Panel prostate (Carcinoma cell lines), time 24-48 hrs; in short: as §4
Tubulin (Homo sapiens) [8] = biological target: T1, Tubulin (Homo sapiens); assay: Disruption of microtubules in human HeLa cells assessed as increase in cytoplasmic dimensions at 50 nM incubated for 24 hrs by high-content confocal microscopy relative to control; format: cell-based; in short: as §3
HeLa [9] = assay: Induction of cell cycle arrest in human HeLa cells assessed as accumulation of cells at S phase at 10 uM incubated for 48 hrs by 7-AAD staining based flow cytometry analysis (reference value: 5%); format: functional; in short: as §1
[10] = test system: Panel CNS (Carcinoma cell lines); assay: Antiproliferative activity against human CNS cancer cells assessed as reduction in cell viability measured after 24 to 48 hrs by XTT assay; format: functional; conditions: time 24-48 hrs; for CC50: read-out: LC50 (the source's name)
A549 = assay: Antiproliferative activity against human A549 cells assessed as reduction in cell growth at 4 to 16 uM incubated for 72 hrs in presence of extrusion-pump inhibitor, SS26 by CellTox based fluorescence analysis; format: functional; conditions: dose 4-16 µM; in short: as §2
HeLa [11] = assay: Induction of cell cycle arrest in human HeLa cells assessed as accumulation of cells at G0/G1 phase at 10 uM incubated for 48 hrs by 7-AAD staining based flow cytometry analysis (reference value: 65%); format: functional; in short: as §1
NCI-H522 = assay: Antiproliferative activity against human NCI-H522 cells assessed as reduction in cell growth at […] measured after 24 to 48 hrs by XTT assay; format: functional; conditions: time 24-48 hrs, read-out: GI; in short: as §4
Sus scrofa [12] = organism: Sus scrofa; assay: Displacement of colchicine from pig tubulin assessed as reduction in colchicine effectiveness on tubulin assembly measured every 20 secs for 30 mins by fluorescence based analysis
[13] = Antiproliferative activity against human NSC lung cancer cells assessed as reduction in cell viability measured after 24 to 48 hrs by XTT assay; format: functional; conditions: Non-small cell lung cancer cell line, time 24-48 hrs; for CC50: read-out: LC50 (the source's name)
[14] = test system: Panel NCI-60 (60 carcinoma cell lines); assay: Antiproliferative against human NCI-60 cells assessed as reduction in cell growth incubated for 24 to 48 hrs by XTT assay; format: functional; conditions: time 24-48 hrs; in short: as §4
HeLa [15] = assay: Induction of cell cycle arrest in human HeLa cells assessed as accumulation of cells at G2/M phase at 10 uM incubated for 24 hrs by 7-AAD staining based flow cytometry analysis (reference value: 30%); format: functional; in short: as §1
HeLa [16] = assay: Induction of cell cycle arrest in human HeLa cells assessed as accumulation of cells at S phase at 5 uM incubated for 24 hrs by 7-AAD staining based flow cytometry analysis (reference value: 5%); format: functional; in short: as §1
U-251 = assay: Antiproliferative activity against human U-251 cells assessed as lethality measured after 24 to 48 hrs by XTT assay; format: functional; conditions: time 24-48 hrs
In short: (§5)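 NCI60 screen run by the NCI Developmental Therapeutics Program. A single 10 µM dose was first tested across the full 60-cell-line panel. Compounds meeting the inhibition selection criteria were then retested at five 10-fold dilutions from 100 µM to 0.01 µM. GI50, TGI and LC50 were reported as molar concentrations for each tumour-type group.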

HeLa [17] = assay: Induction of cell cycle arrest in human HeLa cells assessed as accumulation of cells at G2/M phase at 10 uM incubated for 48 hrs by 7-AAD staining based flow cytometry analysis (reference value: 30%); format: functional; in short: as §1
HeLa [18] = assay: Induction of cell cycle arrest in human HeLa cells assessed as accumulation of cells at S phase at 10 uM incubated for 24 hrs by 7-AAD staining based flow cytometry analysis (reference value: 5%); format: functional; in short: as §1
HeLa [19] = assay: Induction of cell cycle arrest in human HeLa cells assessed as accumulation of cells at G2/M phase at 5 uM incubated for 24 hrs by 7-AAD staining based flow cytometry analysis (reference value: 30%); format: functional; in short: as §1
A704 = assay: Antiproliferative activity against human A704 cells assessed as reduction in cell growth at 4 to 16 uM incubated for 48 to 72 hrs in presence of extrusion-pump inhibitor, SS26 by CellTox based fluorescence analysis; format: functional; conditions: dose 4-16 µM, time 48-72 hrs; in short: as §2
[20] = Antiproliferative activity against human colon cancer cells assessed as reduction in cell viability measured after 24 to 48 hrs by XTT assay; format: functional, Panel colon (Carcinoma cell lines); conditions: Colon carcinoma cell, time 24-48 hrs
[21] = Antiproliferative against human renal cancer cells assessed as reduction in cell growth incubated for 24 to 48 hrs by XTT assay; format: functional; conditions: Panel renal (Carcinoma cell lines), time 24-48 hrs; in short: as §4
HeLa [22] = assay: Induction of cell cycle arrest in human HeLa cells assessed as accumulation of cells at G0/G1 phase at 10 uM incubated for 24 hrs by 7-AAD staining based flow cytometry analysis (reference value: 65%); format: functional; in short: as §1
HeLa [23] = assay: Induction of cell cycle arrest in human HeLa cells assessed as accumulation of cells at S phase at 5 uM incubated for 48 hrs by 7-AAD staining based flow cytometry analysis (reference value: 5%); format: functional; in short: as §1
[24] = Antiproliferative against human breast cancer cells assessed as reduction in cell growth incubated for 24 to 48 hrs by XTT assay; format: functional, Panel breast (Carcinoma cell lines); conditions: Breast carcinoma cell, time 24-48 hrs; in short: as §4
HT1197 = assay: Antiproliferative activity against human HT1197 cells assessed as reduction in cell growth at 4 to 16 uM incubated for 72 hrs in presence of extrusion-pump inhibitor, SS26 by CellTox based fluorescence analysis; format: functional; conditions: dose 4-16 µM; in short: as §2
[25] = Antiproliferative against human melanoma cells assessed as reduction in cell growth incubated for 24 to 48 hrs by XTT assay; format: functional; conditions: Panel melanoma (Carcinoma cell lines), time 24-48 hrs; for CC50: read-out: LC50 (the source's name); in short: as §4
[26] = test system: Panel CNS (Carcinoma cell lines); assay: Antiproliferative activity against human CNS cancer cells assessed as lethality measured after 24 to 48 hrs by XTT assay; format: functional; conditions: time 24-48 hrs; in short: as §5
HeLa [27] = assay: Antiproliferative activity against human HeLa cells assessed as reduction in cell viability measured after 48 hrs by XTT assay; format: functional, cell-based
In short: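 HeLa (DMEM, 10% FBS, 37 °C, 5% CO2) seeded 1500 cells/well, treated 24 h later at 0.1–5 µM for 24 and 48 h; DMSO vehicle as control. XTT reagent 4 h at 37 °C, absorbance at 490 nm; IC50 calculated from viability; more than three independent experiments, each in triplicate.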

HeLa [28] = assay: Induction of incomplete cytokinesis with increased cell dimension in human HeLa cells at 0.3 uM measured after 48 hrs by fluorescence microscopy; format: functional, cell-based
HeLa [29] = assay: Induction of cell cycle arrest in human HeLa cells assessed as accumulation of cells at G0/G1 phase at 5 uM incubated for 48 hrs by 7-AAD staining based flow cytometry analysis (reference value: 65%); format: functional; in short: as §1
CCRF-CEM [30] = assay: Antiproliferative activity against human CCRF-CEM cells assessed as inhibition of cell growth at 10 uM measured after 24 to 48 hrs by XTT assay; format: functional; conditions: time 24-48 hrs, read-out: GI; in short: as §4
CCRF-CEM [31] = assay: Antiproliferative activity against human CCRF-CEM cells assessed as inhibition of cell proliferation measured after 96 hrs by MTT assay; format: functional, cell-based
[32] = read-out: LC50 (the source's name)

SMILES: Cc1ccc(/C=C(\C#N)n2nnc3cc(F)c(F)cc32)cc1
- GI50 [1]: 391 nM
- TGI [1]: ≥ 871 nM
- CC50 [1]: > 100000 nM
- inhibition (Sus scrofa [2]): Active
- Activity (HeLa [3]): 50%
- Activity (A498): Active
- Activity (Tubulin (Homo sapiens) [4]): Active
- GI50 [5]: 1470 nM
- TGI [5]: ≥ 6080 nM
- CC50 [5, 32]: ≥ 33800 nM
- Activity (HeLa [6]): 39%
- GI50 [7]: 3320 nM
- TGI [7]: 15600 nM
- CC50 [7, 32]: 66200 nM
- fold change (FC) (Tubulin (Homo sapiens) [8]): 3
- Activity (HeLa [9]): 3%
- GI50 [10]: 1480 nM
- TGI [10]: 2940 nM
- CC50 [10]: ≥ 5830 nM
- Activity (A549): Active
- Activity (HeLa [11]): 10%
- inhibition of growth (NCI-H522): 93%
- Activity (Sus scrofa [12]): Active
- GI50 [13]: 291 nM
- TGI [13]: 1120 nM
- CC50 [13]: ≥ 6780 nM
- GI50 [14]: ≤ 100 nM
- TGI [14]: ≤ 1000 nM
- CC50 [14, 32]: ≤ 1000 nM
- Activity (HeLa [15]): 66%
- Activity (HeLa [16]): 7%
- Activity (U-251): >=90%
- Activity (HeLa [17]): 87%
- Activity (HeLa [18]): 14%
- Activity (HeLa [19]): 54%
- Activity (A704): Active
- GI50 [20]: 421 nM
- TGI [20]: 1530 nM
- CC50 [20, 32]: ≥ 5800 nM
- GI50 [21]: 1770 nM
- TGI [21]: 7410 nM
- CC50 [21, 32]: ≥ 36700 nM
- Activity (HeLa [22]): 20%
- Activity (HeLa [23]): 9%
- GI50 [24]: 1160 nM
- LC50 [24]: > 100000 nM
- TGI [24]: ≥ 5390 nM
- Activity (HT1197): Active
- GI50 [25]: 360 nM
- TGI [25]: ≥ 100000 nM
- CC50 [25]: ≥ 7670 nM
- Activity [26]: >=90%
- IC50 (HeLa [27]): 3200 nM
- Activity (HeLa [28]): Active
- Activity (HeLa [29]): 41%

SMILES: N#C/C(=C\c1cccc2cnccc12)n1nnc2ccccc21
- GI50 [1]: 253 nM
- TGI [1]: ≥ 24300 nM
- CC50 [1]: > 100000 nM
- inhibition of growth at 10 µM (CCRF-CEM [30]): 100%
- GI50 [10]: 184 nM
- TGI [10]: ≥ 3610 nM
- CC50 [10]: > 100000 nM
- GI50 [13]: 532 nM
- TGI [13]: ≥ 5130 nM
- CC50 [13]: > 100000 nM
- GI50 [24]: 557 nM
- LC50 [24]: > 100000 nM
- TGI [24]: ≥ 2840 nM
- GI50 [25]: 2040 nM
- TGI [25]: > 100000 nM
- CC50 [25]: > 100000 nM

- IC50 (CCRF-CEM [31]): 200 nM
SMILES: COc1ccc(/C=C(\C#N)n2nnc3ccccc32)cc1
